Calls of active or inactive are those of the source.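 How the source made its calls: active means compounds whose mean dose-response EC50 for APJ receptor activation is under 20 micromolar; inactive means the rest.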
Target: Apelin receptor (Homo sapiens) (UniProt P35414)
Test: apelin receptor activators, concentration-response – cell-based, luminescence, uHTS hits, dose response (AID 488748)
Settings: CHO-K1 APJ PathHunter beta-arrestin
In short: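 system = CHO-K1 cells stably expressing ProLink-tagged APJ and enzyme-acceptor-fused beta-arrestin | schedule = overnight cell seeding, 90 min compound exposure at 25 °C, 60 min detection | benchmarks = Apelin-13 agonist as positive control | detection = luminescence from beta-galactosidase fragment complementation after detection reagent | doses = compound dose series over a concentration range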

Sequence of Apelin receptor (Homo sapiens) (P35414 whole entry, looked up): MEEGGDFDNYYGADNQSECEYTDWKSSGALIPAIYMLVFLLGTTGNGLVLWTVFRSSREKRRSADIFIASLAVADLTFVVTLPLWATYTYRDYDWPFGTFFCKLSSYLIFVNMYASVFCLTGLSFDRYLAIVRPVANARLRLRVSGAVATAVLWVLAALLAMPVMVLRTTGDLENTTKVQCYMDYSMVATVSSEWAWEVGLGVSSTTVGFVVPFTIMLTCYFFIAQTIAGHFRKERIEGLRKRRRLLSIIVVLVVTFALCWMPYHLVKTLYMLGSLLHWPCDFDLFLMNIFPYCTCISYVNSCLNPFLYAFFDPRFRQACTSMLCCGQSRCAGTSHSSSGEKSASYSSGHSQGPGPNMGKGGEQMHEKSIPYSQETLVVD

| EC50 | Compound |
| --- | --- |
| > 100 µM (inactive) | COC(=O)C1=C(Cn2cnc3ccccc32)NC(=O)NC1c1cc(C)ccc1C (stereo not given) |
| 7.6 µM | CC1=CC(=O)C(C(C)C)=C/C1=N/OS(=O)(=O)c1ccccc1 |

More lines, now with the values behind:

| Compound | EC50 |
| --- | --- |
| COc1ccc(/C=N/Nc2cc(C)nc3ccc(OC)cc23)c(OC)c1 | > 100 µM (inactive) |
| CCOC(=O)C1=C(Cn2cnc3ccccc32)NC(=O)NC1c1cc(C)ccc1C (stereo not given) | > 100 µM (inactive) |
| CCCCCCc1cc2cc(-c3nnc(-c4cc(OC)c(OC)c(OC)c4)o3)c(=O)oc2cc1O | > 100 µM (inactive) |
